# Assay results from different studies.
# Compare with care: the assays were run in different laboratories.
# LCK: Tyrosine-protein kinase Lck (LCK, Homo sapiens, UniProt P06239)
# NMUR1: Neuromedin-U receptor 1 (NMUR1, Homo sapiens, UniProt Q9HB89)
Structure (SMILES),target,read-out,action,technique,setting,quantity,result
COc1ccc2c(Oc3ccc4c(C(=O)Nc5ccccc5N)cccc4c3)ccnc2c1,"Tyrosine-protein kinase JAK2 (JAK2, Homo sapiens, UniProt O60674)",enzyme activity,inhibitor,,,IC50,> 500 nM
COc1ccc(-c2nsc(NC(=O)[C@@H]3C[C@H]3C)c2C)cc1,"Metabotropic glutamate receptor 2 (GRM2, Homo sapiens, UniProt Q14416)",calcium signal,agonist,,,EC50,> 25000 nM
c1cncc(-c2cccc(Nc3nccc(NC4CCCCC4)n3)c2)c1,"Tyrosine-protein kinase JAK2, JH1 (JAK2, Homo sapiens, UniProt O60674)",binding,,competition with immobilised ligand,,Kd,260 nM
Nc1ccn([C@@H]2O[C@H](COP(=O)(O)OP(=O)(O)OP(=O)(O)O)[C@@H](O)[C@H]2O)c(=O)n1,"virB (Shigella flexneri, UniProt P0A247)",binding,,ITC,,Kd,9300 nM
Cc1cc2nc3c(=O)[nH]c(=O)nc-3n(C[C@H](O)[C@H](O)[C@H](O)COP(=O)(O)OP(=O)(O)OC[C@H]3O[C@@H](n4cnc5c(N)ncnc54)[C@H](O)[C@@H]3O)c2cc1C,"RNA-binding protein Musashi homolog 2 (MSI2, Homo sapiens, UniProt Q96DH6)",binding,,,lysate,Kd,59 nM
Cc1cnc(-c2ccc(-c3ccc(NC(=O)Nc4c(F)cc(F)cc4F)cc3F)c3c2C(=O)NC3)[nH]1,LCK,binding,,competition with immobilised ligand,,Kd,11 nM
Cc1ncsc1-c1ccc([C@H](C)NC(=O)[C@@H]2C[C@@H](O)CN2C(=O)[C@@H](NC(=O)CCCCCC(=O)N2CCC3(CC2)CCN(c2cncc(Nc4ncc(Cl)c(-c5cccc(-c6ccccc6)c5)n4)c2)C3=O)C(C)(C)C)cc1,"Phosphatidylinositol 5-phosphate 4-kinase type-2 gamma (PIP4K2C, Homo sapiens, UniProt Q8TBX8)",protein level,degrader,western blot,,DC50,24 nM
CCOc1cc(-c2nncn2C)ccc1Nc1ncc2cc(C)nc(NCC(C)(C)C)c2n1,"Mitogen-activated protein kinase 9 (MAPK9, Homo sapiens, UniProt P45984)",binding,,competition with immobilised ligand,,Kd,74 nM
CC(C)C[C@H](NC(=O)[C@H](Cc1ccccc1)NC(=O)[C@H](Cc1ccc(O)cc1)NC(=O)CNC(=O)[C@H](CCCNC(=N)N)NC(=O)[C@H](CO)NC(=O)[C@H](CCC(N)=O)NC(=O)[C@H](CO)NC(=O)[C@H](C)NC(=O)[C@H](Cc1ccccc1)NC(=O)[C@@H]1CCCN1C(=O)[C@H](CO)NC(=O)[C@H](CCC(N)=O)NC(=O)[C@H](Cc1ccccc1)NC(=O)[C@H](CCC(=O)O)NC(=O)[C@H](CCC(=O)O)NC(=O)[C@H](CC(=O)O)NC(=O)[C@@H](NC(=O)[C@H](CCCNC(=N)N)NC(=O)[C@@H](N)Cc1ccccc1)C(C)C)C(=O)N[C@@H](Cc1ccccc1)C(=O)N[C@@H](CCCNC(=N)N)C(=O)N1CCC[C@H]1C(=O)N[C@@H](CCCNC(=N)N)C(=O)N[C@@H](CC(N)=O)C(N)=O,NMUR1,inositol phosphate,agonist,,,EC50,0.123 nM
CN1CC(Oc2cnc(C#N)cc2-c2ccn3nc(NC(=O)C4CC4)cc3c2)C1,LCK,enzyme activity,inhibitor,,,Ki,220 nM
CC(C)C[C@H](NC(=O)[C@H](Cc1ccccc1)NC(=O)[C@@H](N)Cc1ccc(O)cc1)C(=O)N[C@@H](Cc1ccccc1)C(=O)N[C@@H](CCCNC(=N)N)C(=O)N1CCC[C@H]1C(=O)N[C@@H](CCCNC(=N)N)C(=O)N[C@@H](CC(N)=O)C(N)=O,NMUR1,β-arrestin recruitment,agonist,,,EC50,1.7 nM
ON=Cc1ccc(-c2ccc(O)c(F)c2)c(Cl)c1O,"Estrogen receptor beta (ESR2, Homo sapiens, UniProt Q92731)",reporter gene,agonist,luciferase,,EC50,72 nM
